Apaf-1 inh = human Apaf-1 inhibition. reconstituted apoptosome caspase-3 activity, DEVD-Rh110 fluorescence. inhibition, % at 20 µM. 330,000 compounds, 0.71% hits. AID 489030; active = inhibition of at least 40% at 20 µM;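 also: plate controls were DMSO wells for no effect and DEVD-CHO caspase inhibitor wells for full effect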
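Material: reconstituted apoptosome with Apaf-1, cytochrome c, caspase-9, procaspase-3, dATP; medium: pH 7.5 Hepes buffer with CHAPS, BSA, DTT; also added: cytochrome c and DEVD-Rh110 substrate; timing: 30 min plus 50 min, RT; signal: Rh110 fluorescence intensity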
SENP6 inh = SENP6 protease inhibition. 330,000 compounds, 1.8% hits. Q9GZR1. AID 2599. inhibition, % at 10 µM. Recombinant SENP6 catalytic domain, aminoluciferin luminescence;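 active = inhibition above about 50% at the single tested dose, limit read from the data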;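 also: plate controls were DMSO wells with enzyme for no effect and DMSO wells lacking enzyme for full effect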
SENP7 inh = blocks the human protease SENP7; recombinant SENP7, Z-RLRGG-aminoluciferin luminescence, 40 min; inhibition, % at 5 µM; 330,000 compounds, 1.5% hits; Q9BQF6;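 active = inhibition above about 50% at the single test dose, limit read from the data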;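 also: plate controls were DMSO with enzyme for no effect and no enzyme buffer wells for full effect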
SENP8 block-1 = inhibitors of human SENP8 protease; AID 602440; 360,000 compounds, 0.64% hits; inhibition, % at 20 µM; recombinant SENP8, Nedd8 substrate fluorescence; Q96LD8; in the data active = inhibition mostly above about 40%, no sharp cut-off; inactive = mostly below about 27%
Target sequence (Q96LD8 whole entry, looked up): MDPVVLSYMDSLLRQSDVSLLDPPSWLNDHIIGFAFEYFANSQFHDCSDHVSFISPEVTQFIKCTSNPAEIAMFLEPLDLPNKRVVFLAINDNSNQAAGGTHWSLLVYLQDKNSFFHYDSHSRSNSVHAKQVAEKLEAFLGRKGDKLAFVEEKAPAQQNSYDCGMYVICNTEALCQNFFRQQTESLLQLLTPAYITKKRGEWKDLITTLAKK
SENP1 inh = inhibitors of human SENP1 SUMO protease catalytic domain; Q9P0U3; inhibition, % at 10 µM; recombinant SENP1 catalytic domain, CyPet-SUMO1-YPet FRET cleavage; 360,000 compounds, 0.21% hits;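 active = inhibition at least 30% at 10 µM, raw YFP signal under a set limit, fluorescence ratio 0.5 to 1.5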;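 also: 0% = enzyme with DMSO and 100% = no enzyme wells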
Target sequence (Q9P0U3 419-644 limits assumed): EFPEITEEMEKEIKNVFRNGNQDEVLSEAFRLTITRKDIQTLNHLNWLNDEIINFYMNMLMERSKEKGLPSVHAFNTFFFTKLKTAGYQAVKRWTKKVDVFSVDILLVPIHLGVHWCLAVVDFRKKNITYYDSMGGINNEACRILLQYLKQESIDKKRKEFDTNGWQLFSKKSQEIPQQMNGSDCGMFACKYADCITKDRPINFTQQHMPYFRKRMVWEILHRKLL
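Material – human SENP1 catalytic domain · Input – SENP1 enzyme, 20 pM final · Compound dosing – single concentration of 10 µM compound, 0.5% DMSO final · Timing – enzyme reaction for 50 min at room temperature, dark · Measured by – FRET fluorescence in CFP and YFP emission channels · Control set – no-enzyme wells low, DMSO-plus-enzyme wells high control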
SENP8 block-2 = SENP8 protease inhibition. inhibition, % at 10 µM. Q96LD8. AID 2540. 330,000 compounds, 1.2% hits. purified SENP8, Z-RLRGG-aminoluciferin cleavage, luminescence; in the data active = inhibition above about 50%
SENP8 conf = SENP8 (human) inhibition, single concentration confirmation; shares compounds with SENP8 block-1; AID 624319; purified SENP8, Nedd8-AMC/pro-Nedd8 cleavage fluorescence, 30 min; 1,400 compounds, 15% hits; inhibition, % at 25 µM; in the data active = inhibition mostly above about 39%, no sharp cut-off; inactive = mostly below about 34%
* hit, by the source's call; · = no result shown. Only some compounds are listed: those with a hit (about 2.9% of all), similar ones and a draw of the others.

SMILES | Apaf-1 inh | SENP6 inh | SENP7 inh | SENP8 block-1 | SENP1 inh | SENP8 block-2 | SENP8 conf
CC(C)C[C@@H]1COc2cccc(N3CCN(C)CC3)c2S(=O)(=O)N1 | · | · | · | 26 | 0 | · | ·
CN1CCN(c2ccc(N)c(N3CCN(C)CC3)c2)CC1 | 18 | -32 | 15 | 51* | 6 | -8 | -7
COc1cccc(N=Nc2c(O)[nH]c(=S)[nH]c2=O)c1 | -18 | 49 | 29 | 51* | 12 | 24 | 22
O=C(NC1(C(F)(F)F)Oc2ccc(Cl)cc2O1)N1CCC2(CC1)OCCO2 (configuration not stated) | 5 | 25 | 7 | 40* | 1 | 1 | 17
C=CC12CN(C)C3C4COC(CC41)C1(C(=O)Nc4ccccc41)C32 (configuration not stated) | · | · | · | 41* | -2 | · | 3
CCCCn1c(NS(=O)(=O)c2ccccc2)c(C(=O)OCC)c2nc3ccccc3nc21 | · | · | · | -354 | -28 | · | ·
CCN1CCN(c2ccc(N)cc2)CC1 | 14 | -10 | -12 | 12 | 1 | -14 | ·
N#CC(C#N)=Cc1ccc(O)c(O)c1 | -8 | -5 | 8 | 20 | -70 | -7 | ·
O=C1NC(=O)C(Nc2ccccc2)C(=O)N1 | · | · | · | 64* | 1 | · | 46*
COC1C(OC(=O)c2ccc(C)[nH]2)C(O)C(Oc2ccc3c(O)c(NC(=O)c4ccc(O)c(CC=C(C)C)c4)c(=O)oc3c2Cl)OC1(C)C (configuration not stated) | 20 | 24 | -4 | 40* | 2 | 23 | 0
CCOC(=O)[C@]12Cc3cc(OC)ccc3[C@H]1N(C1CCCCC1)C(=O)c1ccccc12 | · | · | · | 6 | 1 | · | ·
O=C(Nc1ccc(Cl)cc1)N1CC2CC(C1)c1cccc(=O)n1C2 (configuration not stated) | 1 | -5 | 16 | 1 | 3 | -9 | ·
Cc1ccc2c(c1Cl)NC(C(=O)O)C1CC(Sc3ccccc3[N+](=O)[O-])C(Cl)C21 (configuration not stated) | 5 | 4 | 3 | 30 | -1 | 6 | ·
C[C@]12CCC3C(CC[C@H]4C[C@H](O)CC[C@]34C)C1[C@@H](O)C[C@@H]2O (some centres not stated) | 3 | -4 | -14 | 10 | 0 | -22 | ·
Oc1cccc2nc3ccccc3nc12 | 5 | 1 | 14 | 22* | 0 | -13 | 17
CC[C@H](C)[C@@H]1O[C@@]2(C=CC1C)CC1C[C@@H](CC=C(C)C(O[C@H]3CC(OC)C(O[C@H]4CC(OC)C(O)C(C)O4)C(C)O3)C(C)C=CC=C3CO[C@@H]4C(O)C(C)=C[C@@H](C(=O)O1)[C@]34O)O2 (some centres not stated) | 30 | 0 | -13 | · | · | -7 | ·
C/C=C1/CN2[C@@H]3C4CO[C@@H]3c3c([nH]c5cc(OC)ccc35)[C@@H]2CC14 (some centres not stated) | 3 | -11 | -11 | 40* | 0 | -14 | 9
Cc1ccc(NC(=O)[C@@H](NC(=O)N2C[C@H]3C[C@@H](C2)c2cccc(=O)n2C3)C(C)C)cc1 | -3 | -11 | -7 | 56* | 2 | 1 | 17
CN1CCc2cc(O)cc3c2[C@H]1Cc1ccc(O)c(O)c1-3 | 38 | 1 | -4 | -76 | -8 | -12 | ·
CCOc1ccc(NC(=O)N2C[C@H]3C[C@@H](C2)c2cccc(=O)n2C3)cc1 | -9 | 0 | -3 | 42* | 3 | -1 | 9
CCOC(=O)[C@]12Cc3cc(Cl)ccc3[C@H]1N(C(C)C)C(=O)c1ccccc12 | · | · | · | 3 | 1 | · | ·
O=c1[nH]c(=S)[nH]c(O)c1N=Nc1cc2c(cc1[N+](=O)[O-])OCO2 | 2 | 13 | 4 | 42* | 9 | 10 | 20
Cc1ccccc1N1C(=O)NC(=O)/C(=C/c2ccc(N3CCOCC3)o2)C1=O | 3 | -19 | 3 | -69 | -6 | 3 | ·
